Values after ≈ are worked out from the molar mass of the structure shown. Each block holds one compound with its values, some of them ahead of it. Active and inactive are the calls of the source. The calls are words filed in the database; no cut-off is given here.
Experiments:
Escherichia coli [1] = experiment: Inhibition of recombinant Escherichia coli FtsZ GTPase activity expressed in Escherichia coli BL21 (DE3) assessed as production of inorganic phosphate up to 600 uM after 10 mins by malachite green-phosphomolybdate colorimetric assay in presence of triton X-100
Summary of the method: (§1)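 Recombinant EcFtsZ, purified by ammonium sulfate precipitation, ion exchange and gel filtration, used at 2 µM with 0.25 mM GTP in 50 mM MES pH 6.0, 100 mM KCl, 5 mM MgCl2. Incubated 10 min at 23 °C with serially diluted inhibitor. Pi read at 635 nm by malachite green-phosphomolybdate against a standard curve to give IC50. Triton X-100 at 0.01% where stated.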

Escherichia coli [2] = experiment: Antibacterial activity against Escherichia coli K12 C600 envA1 assessed as growth inhibition after 18 hrs by microbroth dilution method; details: envA1, 18 h
[3] = Inhibition of recombinant Escherichia coli FtsZ GTPase activity expressed in Escherichia coli BL21 (DE3) assessed as production of inorganic phosphate after 10 mins by malachite green-phosphomolybdate colorimetric assay; summary of the method: as §1
[4] = target: T1, Cell division protein FtsZ (Staphylococcus aureus) (UniProt P0A031); experiment: Inhibition of recombinant Staphylococcus aureus FtsZ GTPase activity expressed in Escherichia coli BL21 (DE3) assessed as production of inorganic phosphate up to 600 uM after 20 mins by malachite green-phosphomolybdate colorimetric assay in presence of triton X-100
T1 sequence (whole entry): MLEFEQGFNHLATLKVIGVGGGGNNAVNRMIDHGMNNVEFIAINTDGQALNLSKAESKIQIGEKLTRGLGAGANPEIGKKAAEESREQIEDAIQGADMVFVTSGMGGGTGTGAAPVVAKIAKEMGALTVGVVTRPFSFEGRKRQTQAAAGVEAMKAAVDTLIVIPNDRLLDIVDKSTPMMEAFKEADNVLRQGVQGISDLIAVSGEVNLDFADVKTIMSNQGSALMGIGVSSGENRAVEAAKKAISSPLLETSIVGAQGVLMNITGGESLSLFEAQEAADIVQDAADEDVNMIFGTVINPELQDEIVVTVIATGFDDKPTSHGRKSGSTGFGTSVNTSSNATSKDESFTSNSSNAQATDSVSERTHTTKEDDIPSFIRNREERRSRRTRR
Summary of the method: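 Recombinant SaFtsZ at 6 µM with 0.25 mM GTP in 50 mM MES pH 6.0, 100 mM KCl, 5 mM MgCl2, plus 0.01% Triton X-100. Incubated 20 min at 30 °C with serially diluted inhibitor. Pi measured at 635 nm by malachite green-phosphomolybdate against a standard curve.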

Escherichia coli [5] = experiment: Inhibition of C-terminal YFP-fused Escherichia coli FtsZ cloned in Escherichia coli envA1 assessed as protein dispersion in from of patches throughout cytoplasm at 125 uM after 30 to 60 mins by fluorescence microscopic analysis
Summary of the method: (§2)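 envA1 carrying arabinose-inducible pFtsZ-YFP grown in LB with 20 µg/mL chloramphenicol at 37 °C to OD600 ~0.2, then induced with 0.4% L-arabinose for 30 min. Cells washed in PBS/tetracycline and resuspended in LB. 1 mL aliquots treated in 1% MeOH or 1% DMSO for 30 or 60 min. Imaged by confocal fluorescence (ex 488, em 558) plus DIC, 100× objective.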

[6] = target: T2, Cell division protein FtsZ (Staphylococcus aureus, UniProt P0A031); experiment: Inhibition of recombinant Staphylococcus aureus FtsZ GTPase activity expressed in Escherichia coli BL21 (DE3) assessed as production of inorganic phosphate after 20 mins by malachite green-phosphomolybdate colorimetric assay
T2 sequence (P0A031 whole entry): T1 sequence (whole entry)
Summary of the method: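 SaFtsZ (recombinant; stored at −80 °C in 50 mM Tris pH 7.4, 50 mM KCl, 1 mM EDTA, 10% glycerol), 6 µM, with 0.25 mM GTP in 50 mM MES pH 6.0, 100 mM KCl, 5 mM MgCl₂. Run 20 min at 30 °C with serially diluted inhibitor. Pi read at 635 nm against a standard curve to give IC₅₀. DMSO control up to 8%.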

Escherichia coli [7] = experiment: Inhibition of C-terminal YFP-fused Escherichia coli FtsZ transformed in Escherichia coli envA1 assessed as Z ring formation at 125 uM after 30 to 60 mins by fluorescence microscopic analysis; summary of the method: as §2
Escherichia coli [8] = experiment: Inhibition of C-terminal YFP-fused Escherichia coli FtsZ cloned in Escherichia coli envA1 assessed as Z ring formation at 340 uM after 30 to 60 mins by fluorescence microscopic analysis; summary of the method: as §2
Escherichia coli [9] = experiment: Inhibition of C-terminal YFP-fused Escherichia coli FtsZ cloned in Escherichia coli envA1 assessed as protein dispersion in from of patches throughout cytoplasm at 340 uM after 30 to 60 mins by fluorescence microscopic analysis; summary of the method: as §2
[10] = target: T3, Cell division protein FtsZ (Bacillus subtilis) (UniProt A5Z1V5); experiment: Displacement of mant-GTP from Bacillus subtilis FtsZ by fluorescence anisotropy analysis
T3 sequence (whole entry): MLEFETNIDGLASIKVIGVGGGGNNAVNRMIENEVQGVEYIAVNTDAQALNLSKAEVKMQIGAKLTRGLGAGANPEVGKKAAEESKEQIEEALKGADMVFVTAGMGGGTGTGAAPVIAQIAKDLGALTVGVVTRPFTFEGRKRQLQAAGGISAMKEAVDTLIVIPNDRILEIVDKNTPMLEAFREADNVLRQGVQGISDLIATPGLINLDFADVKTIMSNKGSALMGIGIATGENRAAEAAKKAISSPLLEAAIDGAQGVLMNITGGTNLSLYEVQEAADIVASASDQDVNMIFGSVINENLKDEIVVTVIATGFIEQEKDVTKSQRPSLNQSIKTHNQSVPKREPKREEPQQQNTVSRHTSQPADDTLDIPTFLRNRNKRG
Summary of the method: (§3)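 Nucleotide-free B. subtilis FtsZ (380 nM) with mant-GTP (500 nM), titrated with competitor. Displacement read as the change in fluorescence anisotropy and fit by least squares to a simple competition model. GTP (150 µM) served as the displacement control.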

[11] = target: T3, Cell division protein FtsZ (Bacillus subtilis); experiment: Inhibition of Bacillus subtilis SU570 GFP-fused FtsZ assessed as perturbation of Z-ring formation at 12 uM after 60 mins by fluorescence microscopic analysis
[12] = target: T4, Cell division protein FtsZ (Bacillus subtilis, UniProt A5Z1V5); experiment: Inhibition of Bacillus subtilis FtsZ GTPase activity assessed as production of inorganic phosphate measured up to 60 mins by malachite green-phosphomolybdate colorimetric assay
T4 sequence (A5Z1V5 whole entry): T3 sequence (whole entry)

[13] = target: T3, Cell division protein FtsZ (Bacillus subtilis); experiment: Displacement of mant-GTP from Bacillus subtilis FtsZ assessed as equilibrium association constant by fluorescence anisotropy analysis; summary of the method: as §3
[14] = target: T3, Cell division protein FtsZ (Bacillus subtilis); experiment: Displacement of [3H]-GTP from Bacillus subtilis FtsZ assessed as equilibrium association constant by scintillation counting assay
Summary of the method: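 Nucleotide-free B. subtilis FtsZ (70 nM) incubated with 3H-GTP (100 nM) and competitor. FtsZ-bound label measured by co-sedimentation and scintillation counting. 3H-GTP binding constant determined separately. Data fit to a simple competition model.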

Escherichia coli [15] = experiment: Inhibition of C-terminal YFP-fused Escherichia coli FtsZ cloned in Escherichia coli envA1 assessed as mislocalization of protein throughout cell at 680 uM after 30 mins by fluorescence microscopic analysis; summary of the method: as §2
Escherichia coli [16] = experiment: Inhibition of C-terminal RFP-fused Escherichia coli FtsZ cloned in Escherichia coli envA1 assessed as intact red fluorescent Z-ring formation at 680 uM after 30 to 60 mins by fluorescence microscopic analysis
Summary of the method: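 envA1 carrying arabinose-inducible pFtsZ-tdTomato (pFtsZ-RFP), induced and treated by the same protocol, 680 µM for 30 min. Red fluorescence imaged (ex 555, em 630) alongside the yellow channel and DIC at 30 and 60 min post induction.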

Escherichia coli [17] = experiment: Inhibition of C-terminal YFP-fused Escherichia coli FtsZ cloned in Escherichia coli envA1 assessed as mislocalization of protein in polar region at 4.9 uM after 30 to 60 mins by fluorescence microscopic analysis; summary of the method: as §2
Escherichia coli [18] = experiment: Inhibition of C-terminal YFP-fused Escherichia coli FtsZ cloned in Escherichia coli envA1 assessed as mislocalization of protein throughout cell at 120 uM after 30 to 60 mins by fluorescence microscopic analysis; summary of the method: as §2

SMILES: Oc1cc(O)c2c(c1)C/C(Cl)=C\Cc1cc(c(Cl)cc1O)Oc1c(O)cc(cc1O)C/C(Cl)=C\Cc1cc(c(Cl)cc1O)O2
inhibition (Escherichia coli [1]): Active
MIC50 (Escherichia coli [2]): 27 µM (≈ 18.3 µg/mL)
IC50 [3]: 9.9 µM
inhibition [4]: Active
inhibition (Escherichia coli [5]): Active
IC50 [6]: 67 µM
inhibition (Escherichia coli [7]): Active

SMILES: COc1cc(C/C=C(/Cl)Cc2cc(O)cc(O)c2)c(OC)cc1Cl
inhibition (Escherichia coli [8]): Active
inhibition (Escherichia coli [9]): Active
inhibition (Escherichia coli [1]): Active
MIC50 (Escherichia coli [2]): 84 µM (≈ 31 µg/mL)
inhibition [10]: Dose-dependent effect
IC50 [3]: 37 µM
inhibition [11]: Active
inhibition [4]: Active
IC50 [12]: 70 µM
IC50 [6]: 38 µM
Ka [13]: 1.5 ×10⁵ /M
Ka [14]: 0.87 ×10⁵ /M

SMILES: COc1ccc2cc3[n+](cc2c1OC)CCc1cc2c(cc1-3)OCO2
inhibition (Escherichia coli [15]): Active
inhibition (Escherichia coli [16]): inactive

Other lines, results leading:

inhibition (Escherichia coli [17]): Active
SMILES: Oc1ccc(Cl)cc1Cc1cc(Cl)cc(Cc2cc(Cl)ccc2O)c1O

inhibition (Escherichia coli [18]): Active
SMILES: CCN(CC)CCNc1nc(/C=C/c2ccc(Cl)cc2)nc2cc3ccccc3cc12

Source: ChEMBL document CHEMBL2417459, “Chrysophaentins are competitive inhibitors of FtsZ and inhibit Z-ring formation in live bacteria” (Bioorg Med Chem, 2013)
